From PMC4618315 (Nature, 2015) come the findings set out here.

SMILES strings stand for the structures. Positions count from the first letter of the chain named.

What all share (assay type): binding
For assay [1], the target named is T1, rGLUT5 with a single tryptophan residue (W419) (Rattus norvegicus, UniProt P43427, N50Y/W191F/W239F/W265F/W275F/W338F/W370F/W70F).
T1 sequence (P43427 with tags, fused parts or gaps N50Y/W70F/W191F/W239F/W265F/W275F/A285T/W338F/W370F/T452S): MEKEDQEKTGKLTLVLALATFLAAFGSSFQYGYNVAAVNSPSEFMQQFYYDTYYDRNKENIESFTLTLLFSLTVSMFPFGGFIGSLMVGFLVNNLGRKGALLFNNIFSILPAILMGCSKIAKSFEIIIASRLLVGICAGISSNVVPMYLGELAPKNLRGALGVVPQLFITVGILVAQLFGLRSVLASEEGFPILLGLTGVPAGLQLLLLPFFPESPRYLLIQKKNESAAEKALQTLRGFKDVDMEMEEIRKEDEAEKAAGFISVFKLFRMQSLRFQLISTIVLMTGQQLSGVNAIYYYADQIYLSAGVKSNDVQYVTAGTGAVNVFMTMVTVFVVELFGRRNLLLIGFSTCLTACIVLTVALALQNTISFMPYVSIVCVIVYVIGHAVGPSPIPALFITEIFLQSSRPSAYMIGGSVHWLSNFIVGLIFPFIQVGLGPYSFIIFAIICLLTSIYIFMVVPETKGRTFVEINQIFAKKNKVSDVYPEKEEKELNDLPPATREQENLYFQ
Briefly: Tryptophan fluorescence quenching of rat GLUT5 single tryptophan. To be noted: 40 mM sugar. In short, it runs like this: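 Single-Trp rat protein (N50Y plus W70F, W191F, W239F, W265F, W275F, W338F, W370F) was used at 0.06 mg/ml in 20 mM Tris pH 7.5, 150 mM NaCl, 0.03% DDM, with or without 5 mM HgCl2. Sugars were each added at 40 mM final; D-fructose was also added sequentially up to 40 mM. After 2 min at room temperature: excitation 295 nm, emission 338 nm. Kd by non-linear regression; triplicate.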

The target in another assay is T2, rGLUT5 Q166E (Rattus norvegicus, UniProt P43427, A285T/N50Y/Q166E/T452S).
T2 sequence (P43427 with tags, fused parts or gaps N50Y/Q166E/A285T/T452S): T1 sequence (P43427 with tags, fused parts or gaps N50Y/W70F/W191F/W239F/W265F/W275F/A285T/W338F/W370F/T452S) with F70W, Q166E, F191W, F239W, F265W, F275W, F338W, F370W
As to the kind of experiment: Tryptophan fluorescence quenching of purified rat GLUT5 Q166E mutant. To be noted: rGLUT5 Q166E relative to WT; 40 mM sugar. The essentials: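 Deglycosylated N50Y rat background carried the Q166E mutation, made by PCR mutagenesis and purified as WT (Ni-NTA, SEC in DDM). Protein was used at 0.06 mg/ml in 20 mM Tris pH 7.5, 150 mM NaCl, 0.03% DDM, with or without 5 mM HgCl2 pre-incubation. Single 40 mM D-fructose or D-glucose additions, or increasing D-glucose, were incubated 2 min at room temperature. Readout: excitation 295 nm, 338 nm emission peak; triplicate.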

Assay [2] addresses T3, rGLUT5 (rat GLUT5 deglycosylation mutant N50Y, "WT") (Rattus norvegicus, UniProt P43427, A285T/N50Y/T452S).
T3 sequence (P43427 with tags, fused parts or gaps N50Y/A285T/T452S): T1 sequence (P43427 with tags, fused parts or gaps N50Y/W70F/W191F/W239F/W265F/W275F/A285T/W338F/W370F/T452S) with F70W, F191W, F239W, F265W, F275W, F338W, F370W
Briefly: Tryptophan fluorescence quenching of purified rat GLUT5 WT.

The target in the next assay is T4, bovine GLUT5 (Bos taurus, UniProt P58353, N51A).
T4 sequence (P58353 with tags, fused parts or gaps N51A): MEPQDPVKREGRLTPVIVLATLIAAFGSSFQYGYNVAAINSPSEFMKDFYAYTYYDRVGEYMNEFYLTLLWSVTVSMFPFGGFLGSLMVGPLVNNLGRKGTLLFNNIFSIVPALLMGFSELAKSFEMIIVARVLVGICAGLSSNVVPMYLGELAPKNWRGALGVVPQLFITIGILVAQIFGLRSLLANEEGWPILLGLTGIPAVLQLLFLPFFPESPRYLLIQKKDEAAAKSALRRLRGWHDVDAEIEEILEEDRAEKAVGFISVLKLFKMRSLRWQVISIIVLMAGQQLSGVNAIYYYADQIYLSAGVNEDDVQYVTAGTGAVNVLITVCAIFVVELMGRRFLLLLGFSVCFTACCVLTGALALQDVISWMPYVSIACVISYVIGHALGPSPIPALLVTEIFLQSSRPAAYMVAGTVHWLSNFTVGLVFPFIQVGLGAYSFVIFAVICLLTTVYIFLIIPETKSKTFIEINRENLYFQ
In short, it runs like this:
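Bovine construct (residues 1–473 of 501, N51A deglycosylation) was expressed in S. cerevisiae, solubilised in 1% DDM and bound to Ni-NTA. It was TEV-cleaved and run on SEC in 10 mM Tris-HCl pH 7.5, 150 mM NaCl, 0.09% UDMβ. D-fructose was added sequentially, with 2 min room-temperature incubation after each addition. Trp fluorescence: excitation 295 nm, emission 338 nm.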

With `O=C[C@H](O)[C@@H](O)[C@@H](O)[C@H](O)CO` [D-galactose], the “tryptophan quenching (in words)” value in assay [1] was “No tryptophan quenching”.
In the case of `O=C(CO)[C@H](O)[C@@H](O)[C@@H](O)CO` [L-fructose, reference compound], the “tryptophan quenching (in words)” value in assay [1] is listed as “No tryptophan quenching”.
For `OC[C@H]1OC(O)[C@H](O)[C@@H](O)[C@@H]1O` (stereo partly drawn) [D-glucose], in assay [1], the “tryptophan quenching (in words)” value is recorded as “No tryptophan quenching”. For the same molecule, the “sugar binding (in words)” value on rGLUT5 Q166E is recorded as “robust binding”.
`O=C(CO)[C@@H](O)[C@H](O)[C@H](O)CO` [D-fructose]: the Kd in assay [2] (Kd, purified rGLUT5 WT (N50Y) in DDM, excitation 295 nm, emission 338 nm, n = 3) is 6 to 9 mM; on bovine GLUT5, 5.5 ± 0.6 mM. Further, the “quenching of tryptophan fluorescence (in words)” value in assay [2] (addition of sugar (40 mM) to rGLUT5) is reported as “strong quenching”. Also, the “sugar binding (in words)” value at rGLUT5 Q166E was “clearly weakens”.

Usually Kd stands for the free concentration of one partner at which half of the binding sites on the other are occupied at equilibrium, for simple one-to-one binding. A higher Kd goes with a looser complex.
